# ChEMBL document CHEMBL4270523, “A comparative study of non-native N-acyl l-homoserine lactone analogs in two Pseudomonas aeruginosa quorum sensing receptors that share a common native ligand yet inversely regulate virulence” (Bioorg Med Chem, 2018)
# Columns and labels:
# [1] = molecular target: T1, PhzR (Pseudomonas aeruginosa) (UniProt Q9RMS5); assay: Agonist activity at Pseudomonas aeruginosa QscR expressed in Escherichia coli JLD271 harboring QscR expression plasmid pJN105Q and pPA1897-lacZ transcriptional fusion reporter pSC11-Q measured after 35 mins by Miller-type beta-galactosidase reporter gene assay relative to OdDHL
# T1 sequence (whole entry): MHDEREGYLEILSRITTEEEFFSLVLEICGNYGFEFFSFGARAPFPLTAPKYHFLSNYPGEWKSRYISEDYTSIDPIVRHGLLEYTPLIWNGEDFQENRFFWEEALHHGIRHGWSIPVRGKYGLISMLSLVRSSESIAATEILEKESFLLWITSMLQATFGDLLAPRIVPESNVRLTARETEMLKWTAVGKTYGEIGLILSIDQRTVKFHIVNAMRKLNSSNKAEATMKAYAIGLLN
# How it was run: (§1)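 E. coli JLD271 (ΔsdiA) reporter cells grown in LB at 37 °C. Miller-type β-galactosidase assay with CPRG or ONPG substrate; growth read as OD600. Compounds tested from 1 pM to 100 μM. Activity is expressed relative to 100 μM OdDHL. EC50 taken from dose–response curves. Run in triplicate, n ≥ 3 trials; 95% CIs from SEM. Maximum activation has error ±10%.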
# [2] = molecular target: T2, Transcriptional activator protein LasR (Pseudomonas aeruginosa (strain ATCC 15692 / PAO1 / 1C / PRS 101 / LMG12228), UniProt P25084); assay: (§2) Agonist activity at Pseudomonas aeruginosa LasR expressed in Escherichia coli JLD271 harboring LasR expression plasmid pJN105L and lasI-lacZ transcriptional fusion reporter pSC11-L measured after 35 mins by Miller-type beta-galactosidase reporter gene assay
# T2 sequence (P25084 whole entry): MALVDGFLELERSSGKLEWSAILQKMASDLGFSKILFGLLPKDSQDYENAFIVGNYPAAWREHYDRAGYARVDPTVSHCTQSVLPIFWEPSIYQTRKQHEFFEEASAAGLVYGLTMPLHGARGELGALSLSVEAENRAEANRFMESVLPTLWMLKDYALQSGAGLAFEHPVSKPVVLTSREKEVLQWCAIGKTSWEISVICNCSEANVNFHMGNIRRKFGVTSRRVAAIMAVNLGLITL
# How it was run: as §1, with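 “curves.” for “curves. Run in triplicate, n ≥ 3 trials; 95% CIs from SEM.”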
# [3] = molecular target: T3, Transcriptional activator protein LasR (Pseudomonas aeruginosa (strain ATCC 15692 / PAO1 / 1C / PRS 101 / LMG12228)) (UniProt P25084); assay: Agonist activity at Pseudomonas aeruginosa LasR expressed in Escherichia coli JLD271 harboring LasR expression plasmid pJN105L and lasI-lacZ transcriptional fusion reporter pSC11-L measured after 35 mins by Miller-type beta-galactosidase reporter gene assay relative to OdDHL; how it was run: as §1
# T3 sequence (whole entry): T2 sequence (P25084 whole entry)
# [4] = molecular target: T4, PhzR (Pseudomonas aeruginosa, UniProt Q9RMS5); assay: (§3) Agonist activity at Pseudomonas aeruginosa QscR expressed in Escherichia coli JLD271 harboring QscR expression plasmid pJN105Q and pPA1897-lacZ transcriptional fusion reporter pSC11-Q measured after 35 mins by Miller-type beta-galactosidase reporter gene assay
# T4 sequence (Q9RMS5 whole entry): T1 sequence (whole entry)
# How it was run: as §1, with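 “curves.” for “curves. Run in triplicate, n ≥ 3 trials; 95% CIs from SEM.”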
# [5] = molecular target: T1, PhzR (Pseudomonas aeruginosa); assay: as §3, with “Antagonist” for “Agonist”, “using ONPG as substrate assessed as inhibition of OdDHL-induced receptor activation” for “measured”, “4 hrs” for “35 mins”; settings: concentration not given here
# [6] = molecular target: T4, PhzR; assay: as above
# [7] = molecular target: T2, Transcriptional activator protein LasR; assay: as §2, with “Antagonist” for “Agonist”, “assessed as inhibition of OdDHL-induced receptor activation” for “measured”, “4 hrs” for “35 mins”
# [8] = molecular target: T3, Transcriptional activator protein LasR (Pseudomonas aeruginosa (strain ATCC 15692 / PAO1 / 1C / PRS 101 / LMG12228)); assay: as above; settings: concentration not given here
SMILES,Activity [1],EC50 [2],Activity [3],EC50 [4],inhibition [5],IC50 [6],IC50 [7],inhibition [8]
CCCCCCCCCC(=O)CC(=O)N[C@H]1CCNC1=O,56%,29.7 nM,110%,3320 nM,–,–,–,–
CCCCCCCCCC(=O)CC(=O)NCC1CCCO1 (stereo not given),3.2%,256 nM,96%,–,59%,> 250000 nM,–,–
CCCCCCCCCC(=O)CC(=O)N[C@H]1CCO[C@@H]1O,110%,1880 nM,96%,3460 nM,–,–,–,–
CCCCCCCCCCCS(=O)(=O)N[C@H]1CCOC1=O,72%,–,6.4%,1590 nM,–,–,–,–
CCCCCCCCCC(=O)CC(=O)O[C@H]1CCOC1=O,37%,–,27%,–,23%,> 250000 nM,> 250000 nM,53%
CCCCCCCCCC(=O)CC(=O)N[C@H]1CCOC1,74%,906 nM,81%,815 nM,–,–,–,–
CCCCCCCCCC(=O)CC(=O)NC1CCCC1,100%,162 nM,88%,359 nM,–,–,–,–
CCCCCCCCCC(=O)CC(=O)N[C@@H]1CCOC1=O,110%,–,99%,–,–,–,–,–
CCCCCCCCCC(=O)CC(=O)N[C@H]1CCSC1=O,110%,1.53 nM,100%,80.5 nM,–,–,–,–
CCCCCCCCCC(=O)CC(=O)N[C@H]1CCCC1=O,77%,14.9 nM,110%,834 nM,–,–,–,–
